Reference: ChEMBL document CHEMBL1144688, “Gentisyl alcohol derivatives from the marine-derived fungus Penicillium terrestre” (J Nat Prod, 2008)
pIC50: −log10 of the molar value.

Legend:
HL-60 = test: Cytotoxicity against human HL60 cells by MTT assay; format: functional, cell-based
Summary of the method: (§1)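 Cells at 5 × 10^4 cells/mL were preincubated for 24 h, then exposed to compounds in MeOH at various concentrations for 72 h. MTT (5 mg/mL) was added for 4 h, the formazan was dissolved in DMSO, and absorbance was read at 540 nm.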

[1] = DPPH radical scavenging activity; format: functional
Summary of the method: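 Samples dissolved in MeOH were mixed with methanolic DPPH, shaken and left for 30 min. Absorbance was read at 520 nm and percent inhibition calculated. IC50 is the concentration that scavenges 50% of the DPPH radicals.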

A549 = test: Cytotoxicity against human A549 cells by SRB method; format: functional, cell-based
Summary of the method: (§2)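 Cells were plated at 2 × 10^5 cells/mL and treated with test compounds in MeOH over a concentration range for 24 h. They were then fixed with 12% TCA, stained with 0.4% SRB and read at 515 nm. IC50 was taken from the linear portion of log dose–response curves.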

MOLT-4 = test: Cytotoxicity against human MOLT4 cells by MTT assay; format: functional, cell-based; summary of the method: as §1
Bel-7402 = test: Cytotoxicity against human BEL-7402 cells by SRB method; format: functional, cell-based; summary of the method: as §2
[2] = target: Vascular endothelial growth factor receptor 2 (Homo sapiens) (UniProt P35968); conditions: at 10 µM
[3] = target: Proto-oncogene tyrosine-protein kinase Src (Homo sapiens) (UniProt P12931); test: Inhibition of Src kinase at 10 uM by ELISA
Summary of the method: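 ELISA on plates precoated with 20 µg/mL poly(Glu,Tyr)4:1, using purified kinase and 5 µM ATP in 50 mM HEPES pH 7.4 with MgCl2, MnCl2, Na3VO4 and DTT, for 1 h at 37 °C. Phosphotyrosine was detected with PY99 antibody, then HRP anti-mouse IgG and o-phenylenediamine/H2O2, read at 490 nm. Inhibition was calculated against the 1% DMSO control, in duplicate.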

Chain of Proto-oncogene tyrosine-protein kinase Src (Homo sapiens) (P12931 2-536 limits assumed): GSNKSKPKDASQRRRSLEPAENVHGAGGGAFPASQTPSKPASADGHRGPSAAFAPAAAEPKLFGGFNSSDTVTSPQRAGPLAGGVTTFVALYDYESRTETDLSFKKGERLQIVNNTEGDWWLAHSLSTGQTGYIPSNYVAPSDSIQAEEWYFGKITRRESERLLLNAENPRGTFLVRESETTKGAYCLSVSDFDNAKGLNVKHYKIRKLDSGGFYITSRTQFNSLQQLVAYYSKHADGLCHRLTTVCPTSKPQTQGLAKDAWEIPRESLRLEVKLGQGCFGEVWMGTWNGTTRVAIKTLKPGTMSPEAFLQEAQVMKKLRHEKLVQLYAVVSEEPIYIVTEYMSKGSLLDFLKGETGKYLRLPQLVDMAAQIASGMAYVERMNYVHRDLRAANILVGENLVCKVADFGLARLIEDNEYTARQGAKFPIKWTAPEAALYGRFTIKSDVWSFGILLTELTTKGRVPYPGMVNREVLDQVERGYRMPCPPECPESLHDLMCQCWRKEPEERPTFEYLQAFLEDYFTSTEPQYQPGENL
Chain of Vascular endothelial growth factor receptor 2 (Homo sapiens) (P35968 whole entry): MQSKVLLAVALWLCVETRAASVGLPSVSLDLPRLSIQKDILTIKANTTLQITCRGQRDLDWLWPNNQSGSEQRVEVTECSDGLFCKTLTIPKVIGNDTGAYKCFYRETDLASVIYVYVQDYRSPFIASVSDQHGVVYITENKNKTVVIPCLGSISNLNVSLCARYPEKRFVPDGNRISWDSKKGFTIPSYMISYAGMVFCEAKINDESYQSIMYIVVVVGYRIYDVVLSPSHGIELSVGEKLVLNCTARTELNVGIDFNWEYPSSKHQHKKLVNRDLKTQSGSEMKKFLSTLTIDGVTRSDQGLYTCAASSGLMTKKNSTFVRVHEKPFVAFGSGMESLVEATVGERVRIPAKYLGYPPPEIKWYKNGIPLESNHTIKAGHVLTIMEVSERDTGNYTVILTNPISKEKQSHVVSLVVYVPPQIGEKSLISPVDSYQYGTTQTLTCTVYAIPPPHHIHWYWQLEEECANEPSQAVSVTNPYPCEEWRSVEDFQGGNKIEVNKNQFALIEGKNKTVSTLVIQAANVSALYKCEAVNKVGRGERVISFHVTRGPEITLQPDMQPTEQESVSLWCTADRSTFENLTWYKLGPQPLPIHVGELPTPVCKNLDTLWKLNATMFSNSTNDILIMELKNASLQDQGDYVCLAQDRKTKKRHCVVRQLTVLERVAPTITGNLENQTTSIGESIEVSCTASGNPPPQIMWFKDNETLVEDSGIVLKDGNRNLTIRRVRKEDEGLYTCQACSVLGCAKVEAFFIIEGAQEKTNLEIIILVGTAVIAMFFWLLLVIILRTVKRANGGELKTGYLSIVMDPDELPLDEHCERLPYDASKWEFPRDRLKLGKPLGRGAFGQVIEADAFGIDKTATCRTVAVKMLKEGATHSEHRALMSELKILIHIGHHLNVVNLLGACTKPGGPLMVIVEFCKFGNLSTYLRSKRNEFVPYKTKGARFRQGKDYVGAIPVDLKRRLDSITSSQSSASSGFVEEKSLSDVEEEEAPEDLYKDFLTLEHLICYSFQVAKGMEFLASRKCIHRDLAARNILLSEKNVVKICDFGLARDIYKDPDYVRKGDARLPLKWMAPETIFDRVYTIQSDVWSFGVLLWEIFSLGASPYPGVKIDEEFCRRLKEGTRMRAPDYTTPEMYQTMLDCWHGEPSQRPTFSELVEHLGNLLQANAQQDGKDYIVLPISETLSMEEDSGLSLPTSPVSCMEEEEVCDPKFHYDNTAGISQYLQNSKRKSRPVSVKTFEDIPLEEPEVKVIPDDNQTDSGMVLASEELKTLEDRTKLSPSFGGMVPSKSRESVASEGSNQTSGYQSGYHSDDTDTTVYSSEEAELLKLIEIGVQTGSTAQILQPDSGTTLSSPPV

| pIC50 [1] | inhibition [2] [%] | inhibition [3] [%] | SMILES | pIC50 (HL-60) | pIC50 (A549) | pIC50 (MOLT-4) | pIC50 (Bel-7402) |
| --- | --- | --- | --- | --- | --- | --- | --- |
| 5.21 |  |  | OCc1cc(OCc2cc(O)ccc2O)ccc1O | 4.26 | 5.02 | 5.19 | 4.23 |
| 5.37 |  |  | Oc1ccc(O)c(COCc2cc(O)cc(Cl)c2O)c1 | 5.21 | 4.74 | 5.24 | 4.21 |
| 5.34 |  |  | Oc1ccc(O)c(COCc2cc(O)ccc2O)c1 | 5.26 | 4.74 | 5.25 | 4.24 |
| 5.39 | 31.8 | 35.9 | OCc1cc(O)c(Cc2cc(O)ccc2O)c(Cl)c1O | 5.29 | 5.24 | 5.19 | 5.22 |
| 5.59 |  |  | COCc1cc(O)c(Cc2cc(O)c(Cc3cc(O)ccc3O)cc2O)cc1O | 4.48 | 4.63 | 5.26 | 4.24 |
| 5.36 |  |  | OCc1cc(OCc2cc(O)ccc2O)cc(Cl)c1O | 5.28 | 4.84 | 5.26 | 4.41 |
| 5.01 |  |  | COCc1cc(O)ccc1O | 4.23 | < 4.00 | 4.06 | < 4.00 |
| 5.07 |  |  | COCc1cc(O)cc(Cl)c1O | 5.17 | 4.25 | 4.19 | 4.24 |
| 5.20 |  |  | COCc1cc(O)c(Cc2cc(O)ccc2O)cc1O | 5.20 | 4.47 | 5.24 | 4.21 |
| 5.28 |  |  | OCc1c(O)c(Cl)cc(O)c1Cc1cc(O)ccc1O | 4.26 | 4.86 | 4.24 | 4.20 |
